Assay outcomes from PubChem BioAssay.
Only some compounds are listed: those with a hit (about 3.1% of all), similar ones and a draw of the others.
H9c2 TAG inh = reduces triacylglycerol accumulation in H9c2 cells | Nile Red lipid (TAG) fluorescence; cells loaded with 200 µM oleic acid | inhibition, % at 12.5 µM | actives 0.66% (n = 230,000) | AID 651582;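 active means pattern-corrected inhibition of lipid staining of at least 50% with the nuclear-stain viability signal not falling by more than 50%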;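 further: 0% = DMSO wells and 100% = triacsin C control wells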
Calb FLC = affects C. albicans growth with fluconazole | actives 0.57% (n = 300,000) | C. albicans CaCi-2 + fluconazole, Alamar Blue growth, 48 h | AID 1979 | growth inhibition, % (concentration not given with the values);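 active means growth inhibition above about 58% in most replicates, limit read from the data, passing the limit was not always enough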;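 further: all wells also contain fluconazole at 8 µg/ml as a sub-toxic cotreatment; 0% = median of DMSO wells and 100% = median of geldanamycin control wells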
Bfl-1 A1 inh = inhibitors of the anti-apoptotic protein A1, read as caspase activation | caspase activation, % (no concentration beside the values) | actives 0.066% (n = 330,000) | MEF A1-2A-BIM cells, Caspase-Glo 3/7 luminescence, 3 h; percent of clofoctol response, vehicle zero;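 active means over half of replicate activation scores above 10%, or exactly half above 10 with the replicate mean above 10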
Beta apoptosis = blocks beta cell apoptosis. INS-1E cytokine-induced death, ATP luminescence, 48 h; percent of positive-control rescue, neutral wells zero. protection from apoptosis, % (concentration not given with the values). actives 0.8% (n = 300,000). AID 435005;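 active means Every replicate reaches about 75%, or at least half do and their mean reaches it too, limit read from the data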;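 further: 0% = cytokine-treated negative control wells and 100% = positive control rescue; higher means more ATP so stronger rescue from cytokine killing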
CSC inhib = cancer stem cell inhibition | AID 2717 | cancer stem cell-like cells viability, luminescence | actives 1.1% (n = 300,000) | inhibition, % at 7.5 µM; in the data active means inhibition above about 75%; tested in HMLE shEcad cells
T cruzi inh = T. cruzi replication inhibition; T. cruzi beta-gal in NIH3T3, luminescence, 90 h; inhibition, % (no concentration beside the values); actives 1.4% (n = 300,000); AID 1885;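 active means mean inhibition across valid replicates above about 55%, limit read from the data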;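 further: signal also drops with host cell toxicity which is not excluded here; 0% = plate median of DMSO wells and 100% = zero luminescence signal; higher percent means less beta-gal luminescence so fewer parasites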
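System: NIH/3T3 fibroblasts plus reporter T. cruzi. Medium: DMEM plus 2% FBS. Probe or stimulus: 5000 reporter trypomastigotes per well. Compound: single 50 nL compound addition per well in DMSO. Incubation: co-culture of at least 90 h after 3 h attachment. Detection: GalScreen β-gal luminescence, detergent lysis, 60 min. Evaluation: parasite load inhibition, %.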
H9c2 TAG conf = confirmation of triacylglycerol accumulation inhibitors; inhibition, % at 12.5 µM; shares compounds with H9c2 TAG inh; actives 71% (n = 990); H9c2 lipid accumulation, Nile Red fluorescence; cells loaded with 200 µM oleic acid;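 active means mean inhibition across replicates of 40% or more; inactive means mean inhibition below 40%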;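 further: plate controls were DMSO only wells for no effect and Triacsin C treated wells for full effect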
The depositor's hits bear a star; nt = no result given; ! = not active in a repeat.

SMILES	H9c2 TAG inh	Calb FLC	Bfl-1 A1 inh	Beta apoptosis	CSC inhib	T cruzi inh	H9c2 TAG conf
Cc1cc(C)nc(Sc2ncnc(N)c2[N+](=O)[O-])n1	61*	19	0	-32	2	21	37
CCCCCC(/C=N/Nc1ccc(S(=O)(=O)N2CCOCC2)cc1[N+](=O)[O-])=C\c1ccccc1	59*	-10	1	11	-7	-1	63*
COc1ccc(NS(=O)(=O)c2cc(-c3cnc(C4CC4)o3)ccc2C)cc1	nt	2	0	17	80*	-2	nt
COc1ccc(CN2CCN(C(=O)C3CCN(S(=O)(=O)c4cccs4)CC3)CC2)c(OC)c1OC	-8	-18	0	-1	-2	-1	nt
CC(C)C[C@H]1C(=O)N2CCC[C@H]2[C@]2(O)O[C@](NC(=O)[C@@H]3C=C4c5cccc6[nH]c(Br)c(c56)CC4N(C)C3)(C(C)C)C(=O)N12 (stereo not given in full)	62*	nt	-1	4	1	24	92*
COc1ccc(-n2nc(C(=O)Nc3ccc(OC)c(OC)c3)c3c4ccccc4n(C)c3c2=O)cc1	82*	0	0	18	-2	17	29
CCc1c(C)nc(Nc2nc(C)c3ccc(OC)cc3n2)[nH]c1=O	nt	3	0	18	8	5	nt
O=C(O)CCCCCCCCCCCNC(=O)NC12CC3CC(CC(C3)C1)C2	-14	nt	-1	5	-3	nt	nt
CCC1C/C(=C\c2cc(OC)c(OC)cc2OC)C(=O)/C(=C/c2cc(OC)c(OC)cc2OC)C1 (stereo not given)	nt	0	1	1	6	53	nt
COc1cc(Br)c(CC(=O)NC2CC2)cc1OC	nt	-4	1	-4	-10	-9	nt
O=C(Nc1cccnc1)c1cc(-c2ccccc2)on1	10	-30	0	-4	22	-14	nt
Cn1nc(-c2ccc(Cl)cc2)c2cc(C(=O)NC3CC3)sc21	76*	2	1	6	6	-5	70*
CCc1noc(C)c1C(=O)N1CCCC(C(=O)c2cc(F)ccc2F)C1 (stereo not given)	-5	16	-1	1	-12	3	nt
O=C(Nc1ccc(S(=O)(=O)NC2=NCCCCC2)cc1)c1ccc(Cl)c([N+](=O)[O-])c1	20	nt	-1	-2	-21	nt	nt
O=C(O)c1ccc(NS(=O)(=O)Cc2ccc(Cl)c(Cl)c2)cc1	3	nt	nt	nt	nt	nt	nt
CC(C)Cc1ccc(CN2CCCC(NC(=O)c3ccnn3C)C2)cc1 (stereo not given)	-5	-17	0	7	11	49	nt
Cc1c(C(=O)NCCC2=CCCCC2)oc2ccc(S(=O)(=O)N3CCC4(CC3)OCCO4)cc12	52*	-6	0	10	18	19	33
COC(=O)[C@@H](CC(C)C)N(Cc1ccccc1)S(=O)(=O)N(Cc1ccccc1)[C@@H](CC(C)C)C(=O)OC	62*	nt	3	42	27	nt	-19
O=C(NNC(=O)c1cc(F)c(F)cc1Cl)c1ccc(NS(=O)(=O)c2cccs2)cc1	-6	nt	-1	4	-1	nt	nt
CN(C)S(=O)(=O)c1cccc(NC(=O)CN2C(=O)NC(Cc3ccccc3)C2=O)c1 (stereo not given)	-5	nt	0	2	-13	nt	nt
O=C1OCCN1C(=O)[C@H]1[C@H](c2ccc(Cl)cc2)C(c2ccc(F)cc2)=NN1c1ccc(Br)cc1	105*	nt	nt	nt	nt	nt	10
CCOC(=O)c1c(CN2CCCCC2)n(C)c2cc(Br)c(OC)cc12	27	1	0	10	1	38	nt
CCN(C(=O)COC(=O)c1cc(-c2ccccc2)nc2c1c(C)nn2-c1ccc(C)cc1)C1CCS(=O)(=O)C1 (stereo not given)	55*	13	-1	3	10	12	69*
Cc1cccc2sc(NC(=O)C3CCCN(S(=O)(=O)c4cccc5nonc45)C3)nc12 (stereo not given)	54*	0	2	5	-5	5	74*
CSCCC(NC(=O)c1cccc(C)c1)C(=O)Nc1sccc1C(N)=O (stereo not given)	nt	4	1	4	5	-4	nt
SMILES	H9c2 TAG inh	Calb FLC	Bfl-1 A1 inh	Beta apoptosis	CSC inhib	T cruzi inh	H9c2 TAG conf
CC1CC(C)CN(C(=O)c2cccc(S(=O)(=O)NCc3ccccc3)c2)C1 (stereo not given)	-4	nt	0	-6	-7	nt	nt
CCN(CC)S(=O)(=O)c1ccc(Cl)c(NC(=S)NC(=O)C2CCCC2)c1	1	nt	-1	15	8	nt	nt
CCn1cc(S(=O)(=O)Nc2cc(C(=O)OC)ccc2C)cn1	-9	15	-1	-2	-5	-6	nt
O=C(O)CSCC(=O)Nc1ccc(Cl)cc1C(F)(F)F	-10	11	0	3	4	-20	nt
COc1cc(NC(=O)c2csc(N)n2)cc(C(=O)Nc2cccc(C(F)(F)F)c2)c1	59*!	12	1	19	88*	1	50*
O=C(N/N=C/c1cn(-c2ccccc2)nc1-c1cc2ccccc2o1)c1c[nH]c2ccccc12	59*	-27	0	23	5	37	60*
Cc1cc2c(cc1C)CSC(c1ccccc1OC(=O)C(C)C)SC2	52*	2	0	0	27	-6	24
CC(=O)Nc1ccc(CNc2nc(NC(C)C)nc3cc(-c4ccccc4)sc23)cc1	23	nt	nt	nt	nt	nt	nt
CCCCCCCCCC(=O)N[C@@H]1c2cc(OC)c(OC)cc2C[C@H]1O	-6	nt	nt	nt	nt	nt	nt
CCc1c(C2(O)CCCCC2)[nH]c2cnccc12	51*	nt	0	5	-27	nt	13
CCCC(=O)N1CCC1(C)C(=O)NS(=O)(=O)c1cc(C)ccc1F (stereo not given)	-14	nt	nt	nt	nt	nt	nt
COc1cc(C(C)=O)ccc1OCC(=O)Nc1ccc(Cl)c(S(=O)(=O)N2CCOCC2)c1	-14	nt	0	2	nt	nt	nt
CCN(CC)c1ccc(/C=C2\CCC(/C=C(/C#N)C(=O)Nc3ccccc3F)=C2N2CCOCC2)cc1	91*	nt	nt	nt	nt	nt	65*
COc1cc(NC(=O)c2c(F)c(F)c(OC)c(F)c2F)ccc1NC(=O)c1cccs1	nt	32	0	10	22	20	nt
Cn1c(CC(=O)NNC(=O)c2ccc(Cl)nc2)nc2ccccc21	-1	nt	1	-7	-11	nt	nt
CC(C)(C)N1C(=O)[C@H]2[C@@H](c3ccc(Br)cc3)N3C(=O)N(c4ccc(Br)cc4)C(=O)[C@@]3(Cc3ccccc3)[C@H]2C1=O	60*	-5	1	13	14	36	54*
O=C(Cn1cc(C(=O)C2CC2)c2ccccc21)NCc1ccc2c(c1)OCO2	51*	-18	1	-9	-9	6	26
CCCCNC(=O)C(=O)Nc1ccc2c(c1)N(S(=O)(=O)c1cccs1)CCC2	60*	nt	nt	nt	nt	nt	54*
Nc1ncnc2c1ncn2[C@@H]1O[C@H](CNCc2cn(CC(=O)NC3CC3)c3ccccc23)[C@@H](O)[C@H]1O	76*	nt	0	-5	-7	nt	5
CN(C)c1ccc(NC(=O)CSc2nc3ccccc3c(=O)n2C2CCCCC2)cc1	55*	1	0	10	nt	35	49*
CCCCNC(=O)CSc1nnc(Cc2ccc(Cl)c(Cl)c2)c(=O)[nH]1	nt	6	-1	-2	-1	-7	nt
